Laboratory results reported in ChEMBL document CHEMBL3525925, “In vitro studies on the oxidative metabolism of 20(s)-ginsenoside Rh2 in human, monkey, dog, rat, and mouse liver microsomes, and human liver s9” (Drug Metab Dispos, 2012).

Assays:
Cytochrome P450 3A5 = Cytochrome P450 3A5 (Homo sapiens, UniProt P20815); experiment: Drug level in human recombinant CYP3A5 treated with 10 uM 20(S)-ginsenoside Rh2 for 60 mins by MS2 spectra; format: ADME; details: recombinant enzyme, 1 h
In short: (§1)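 Recombinant human P450 (50 nM) with 10 μM Rh2 under the microsomal conditions: 100 mM potassium phosphate pH 7.4, 2 mM NADPH, 37°C for 60 min. Stopped with equal volume ice-cold acetonitrile. Run in duplicate; products analysed by LC/ion-trap MSn.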

Liver [1] = experiment: Drug level in CD-1 mouse liver microsomes treated with 10 uM 20(S)-ginsenoside Rh2 for 60 mins by MS2 spectra; format: ADME; details: 1 h
In short: (§2)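 Rh2 at 10 μM final (from methanol stock; 0.1% v/v methanol final) in 100 mM potassium phosphate pH 7.4 with 2 mM NADPH, open-to-air tubes at 37°C. 3 min preincubation, then started with liver microsomes or S9 at 1 mg/ml protein. Incubated 60 min, stopped with equal volume ice-cold acetonitrile. Controls lacked NADPH; duplicates. Metabolites detected by LC/ion-trap MSn.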

Cytochrome P450 3A4 = Cytochrome P450 3A4 (Homo sapiens, UniProt P08684); experiment: Drug level in human recombinant CYP3A4 treated with 10 uM 20(S)-ginsenoside Rh2 for 60 mins by MS2 spectra; format: ADME; details: recombinant enzyme, 1 h; in short: as §1
[2] = Drug level in cynomolgus monkey liver microsomes treated with 10 uM 20(S)-ginsenoside Rh2 for 60 mins by MS2 spectra; format: ADME, Macaca fascicularis; details: 1 h; in short: as §2
Liver microsome [3] = experiment: Drug level in human liver microsomes treated with 10 uM 20(S)-ginsenoside Rh2 for 60 mins by MS2 spectra; format: ADME; details: 1 h; in short: as §2
Liver [4] = experiment: Drug level in human liver S9 fraction treated with 10 uM 20(S)-ginsenoside Rh2 for 60 mins by MS2 spectra; format: ADME, subcellular; details: s9, 1 h; in short: as §2
[5] = Retention time in cynomolgus monkey liver microsomes treated with 10 uM 20(S)-ginsenoside Rh2 by MS2 spectra; format: ADME, Macaca fascicularis
In short: (§3)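 Samples: incubation mixed with equal volume methanol, centrifuged at 14,000g for 5 min, dried under nitrogen at 40°C, reconstituted. Separated on Eclipse XDB-C18 (4.6 × 150 mm, 5 μm) at 0.5 ml/min. Gradient: 0.1% formic acid in methanol against 0.1% formic acid in 5 mM ammonium acetate, 70% to 100% organic over 17 min. Ion-trap MSn detection.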

Liver microsome [6] = experiment: Drug level in beagle dog liver microsomes treated with 10 uM 20(S)-ginsenoside Rh2 for 60 mins by MS2 spectra; format: ADME, Canis lupus familiaris; details: 1 h; in short: as §2
Liver microsome [7] = experiment: Drug level in Sprague-Dawley rat liver microsomes treated with 10 uM 20(S)-ginsenoside Rh2 for 60 mins by MS2 spectra; format: ADME; details: 1 h; in short: as §2
Liver microsome [8] = experiment: Retention time in human liver microsomes treated with 10 uM 20(S)-ginsenoside Rh2 by MS2 spectra; format: ADME; in short: as §3
Liver [9] = experiment: Retention time in human liver S9 fraction treated with 10 uM 20(S)-ginsenoside Rh2 by MS2 spectra; format: ADME, subcellular; in short: as §3
Liver cytosol [10] = experiment: Drug metabolism in human liver cytosol assessed as 26-carboxy,20(S)-Ginsenoside Rh2 formation at 10 uM by LC/MS analysis in presence of 100 uM raloxifene aldehyde oxidase inhibitor; format: ADME; details: in the assay text read “100 nM raloxifene” for “100 uM raloxifene”
In short: (§4)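 Pooled human liver cytosol (1 mg/ml) with 2 mM NAD+ and inhibitor in 100 mM potassium phosphate pH 7.4; inhibitors given from DMSO, 0.1% v/v final. After 15 min preincubation at 37°C, started with 10 μM M1-1 or 26-aldehyde-Rh2. Run 60 min, stopped with ice-cold acetonitrile. Duplicates, uninhibited controls; M2-3 acid measured by LC/MSn.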

Liver cytosol [11] = experiment: Drug metabolism in human liver cytosol assessed as 26-carboxy,20(S)-Ginsenoside Rh2 formation at 10 uM by LC/MS analysis in presence of 50 uM 4-methylpyrazole alcohol dehydrogenase inhibitor; format: ADME; in short: as §4
Liver cytosol [12] = experiment: Drug metabolism in human liver cytosol assessed as 26-carboxy,20(S)-Ginsenoside Rh2 formation at 10 uM by LC/MS analysis in presence of 50 uM disulfiram aldehyde dehydrogenase inhibitor; format: ADME; in short: as §4

Sequence of Cytochrome P450 3A5 (P20815 whole entry): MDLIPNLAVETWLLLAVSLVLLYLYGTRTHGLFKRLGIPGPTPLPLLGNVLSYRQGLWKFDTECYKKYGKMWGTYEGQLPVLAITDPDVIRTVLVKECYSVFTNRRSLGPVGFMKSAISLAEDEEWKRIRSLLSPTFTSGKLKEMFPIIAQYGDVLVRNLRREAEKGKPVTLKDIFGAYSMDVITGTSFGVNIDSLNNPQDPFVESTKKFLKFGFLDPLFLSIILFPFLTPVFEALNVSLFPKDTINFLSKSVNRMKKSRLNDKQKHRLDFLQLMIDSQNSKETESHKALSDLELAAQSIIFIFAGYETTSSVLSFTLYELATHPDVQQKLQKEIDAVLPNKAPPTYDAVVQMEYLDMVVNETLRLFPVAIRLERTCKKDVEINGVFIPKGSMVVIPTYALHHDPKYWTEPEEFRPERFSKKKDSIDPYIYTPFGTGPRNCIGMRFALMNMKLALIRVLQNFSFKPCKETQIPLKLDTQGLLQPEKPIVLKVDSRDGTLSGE
Sequence of Cytochrome P450 3A4 (P08684 whole entry): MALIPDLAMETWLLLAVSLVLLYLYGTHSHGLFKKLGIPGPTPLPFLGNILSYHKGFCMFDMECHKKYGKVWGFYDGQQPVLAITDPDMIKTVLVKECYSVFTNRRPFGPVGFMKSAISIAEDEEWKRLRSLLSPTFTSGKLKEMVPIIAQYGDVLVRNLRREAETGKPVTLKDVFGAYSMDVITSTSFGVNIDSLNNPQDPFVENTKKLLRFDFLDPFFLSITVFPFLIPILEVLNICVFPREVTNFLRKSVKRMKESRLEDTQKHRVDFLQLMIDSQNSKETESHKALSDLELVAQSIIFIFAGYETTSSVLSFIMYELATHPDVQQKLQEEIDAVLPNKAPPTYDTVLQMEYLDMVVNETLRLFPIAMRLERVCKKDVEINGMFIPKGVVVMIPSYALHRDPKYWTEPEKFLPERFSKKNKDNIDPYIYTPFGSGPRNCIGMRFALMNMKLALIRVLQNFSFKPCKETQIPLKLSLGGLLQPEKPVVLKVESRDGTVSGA

| Structure (SMILES) | Drug metabolism (Cytochrome P450 3A5) | Drug metabolism (Liver [1]) | Drug metabolism (Cytochrome P450 3A4) | Drug metabolism [2] | Drug metabolism (Liver microsome [3]) | Drug metabolism (Liver [4]) | Retention_time [5] [min] | Drug metabolism (Liver microsome [6]) | Drug metabolism (Liver microsome [7]) | Retention_time (Liver microsome [8]) [min] | Retention_time (Liver [9]) [min] | Drug metabolism (Liver cytosol [10]) | Drug metabolism (Liver cytosol [11]) | Drug metabolism (Liver cytosol [12]) |
| --- | --- | --- | --- | --- | --- | --- | --- | --- | --- | --- | --- | --- | --- | --- |
| CC(C)(O)C(CC[C@](C)(O)[C@H]1CC[C@]2(C)[C@@H]1[C@H](O)C[C@@H]1[C@@]3(C)CC[C@H](O[C@@H]4O[C@H](CO)[C@@H](O)[C@H](O)[C@H]4O)C(C)(C)[C@@H]3CC[C@]12C)SC[C@H](NC(=O)CC[C@H](N)C(=O)O)C(=O)NCC(=O)O (some centres not stated) | metabolite_not_detected | metabolite_not_detected | metabolite_not_detected | metabolite_detected | metabolite_not_detected | metabolite_not_detected | 10.6 | metabolite_not_detected | metabolite_not_detected | – | – | – | – | – |
| C/C(=C\CC[C@](C)(O)[C@H]1CC[C@]2(C)[C@@H]1[C@H](O)C[C@@H]1[C@@]3(C)CC[C@H](O[C@@H]4O[C@H](CO)[C@@H](O)[C@H](O)[C@H]4O)C(C)(C)[C@@H]3CC[C@]12C)CO | metabolite_detected | metabolite_detected | metabolite_detected | metabolite_detected | metabolite_detected | metabolite_detected | – | metabolite_detected | metabolite_detected | 16.7 | 16.7 | metabolite_not_detected | metabolite_not_detected | metabolite_not_detected |
